# Only some compounds are listed: those with a hit (about 2.3% of all), similar ones and a draw of the others.
# FN deposition inh – fibronectin deposition inhibition. inhibition, % at 12.6 µM. AH1F fibroblasts, Alexa488-fibronectin deposition fluorescence, overnight. 350,000 tested, 0.086% active;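 active = mean inhibition across replicates of 30% or more, regardless of how many single replicates reach that level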;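 also: positive control wells lacked labelled fibronectin entirely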
#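 Assay system: AH1F fibroblasts / Quantity: 10000 cells per well / Medium: DMEM plus 2% serum, read in PBS / Reagent: labelled fibronectin 24 nM / Dosing: single dose, pinned / Times: 1 h cell attachment, overnight exposure to compound and label / Signal: fluorescence, ex 485 nm, em 525 nm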
# F508del corr – correctors of CFTR F508del function in bronchial epithelial cells. CFBE cells, YFP halide quenching; stimulated with forskolin plus potentiator P3; % fluorescence drop versus neutral controls. activity (quench increase), % at 7.58 µM. 350,000 tested, 0.36% active. AID 720511;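 active = mean added fluorescence quench of at least 8% versus neutral control, with both replicates also reaching 8%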;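 also: cells transiently co-express mutant CFTR-F508del with the halide-sensitive YFP; corrector assay measuring rescue of mutant channel to the surface after 24 h compound exposure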
# PAX8 inh HTS – PAX8 transcriptional activity inhibition. RMG-I TPO-luciferase reporter, SteadyGlo, 24 h. inhibition, % at 12.6 µM. 360,000 tested, 1.2% active. AID 652154;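 active = mean replicate inhibition at least 60% with every replicate also reaching 60%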;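 also: luciferase light reporting Pax8 driven TPO promoter activity; plate controls were median of neutral control wells for no effect and mitoxantrone controls for full effect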
# EWS-Fli inh – inhibitors of EWS/Fli oncoprotein transcriptional activity | A673 NR0B1-luciferase reporter, viability-normalised | inhibition, % at 12.6 µM | 350,000 tested, 0.67% active | AID 651661;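 active = mean inhibition of at least 50% after viability correction, with every replicate also passing that limit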;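 also: firefly luciferase signal divided by Alamar Blue viability fluorescence both relative to DMSO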
# PGC1a acetyl inh – modulators of PGC1a acetylation; 350,000 tested, 0.17% active; U2OS PGC1a acetylation, AlphaScreen anti-acetyl-lysine; with virally co-expressed GCN5 acetyltransferase; inhibition, % at 15.6 µM; AID 651687;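 active = every replicate shows inhibition of at least 40%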;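 also: 0% = neutral control wells and 100% = positive control wells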
# HIV Env fusion – inhibitors of HIV Env-mediated cell fusion; HeLa-JRFL Env/CEM21 cell fusion, luciferase; inhibition, % at 12.3 µM; 360,000 tested, 1.1% active; AID 651610;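 active = mean replicate inhibition score of at least 50 and every replicate individually at or above 50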;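 also: 0% = plate neutral controls and 100% = maraviroc near 300 nM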
# * marks the source's active call; other numbers are inactive results; ? = inconclusive; . = not tested or not shown; [ ] = remark or other dose.
SMILES,FN deposition inh,F508del corr,PAX8 inh HTS,EWS-Fli inh,PGC1a acetyl inh,HIV Env fusion
CC(C)(C)c1ccc(C(=O)NCCCN2CCN(CCCNC(=O)c3ccc(C(C)(C)C)cc3)CC2)cc1,9,.,70*,.,.,30
O=C(CCS(=O)(=O)c1ccc(Cl)cc1)Nc1nc(-c2ccncc2)cs1,16,-4,96*,.,.,-26
CO[C@H](CN(C)C(=O)c1ccc2c(c1)OCO2)[C@@H](C)CN([C@@H](C)CO)S(=O)(=O)c1ccccc1,-6,-1,.,0,10,.
COc1ccc2c3c(n(C)c2c1)[C@@H](CO)NCC31CN(C(=O)Nc2ccc(F)cc2F)C1,.,0,.,-1,3,.
C=CCC[C@H](Cc1ccc(F)cc1)C(=O)OC[C@@H](Cc1c[nH]c2ccccc12)NC(=O)[C@H](CC=C)CC(=O)NCCO,-6,0,28,-2,-14,30
Oc1ccc(NC(=S)N=Nc2c(O)[nH]c3ccc(Br)cc23)cc1,4,-1,37,22,14,26
COc1ccc(NC(=O)C2(C)Cc3c(-c4cccc(NC(C)=O)c4)ccnc3O2)cn1 (stereo unspecified),-5,4,.,59*,-58,-115
Oc1ccc(CNc2ccc(F)cc2)c2cccnc12,.,.,.,.,11,?
Cc1noc(C)c1NC(=O)N(C)C[C@@H]1OCCCC[C@@H](C)Oc2ccc(NS(=O)(=O)c3ccc(F)cc3)cc2C(=O)N([C@H](C)CO)C[C@@H]1C,-5,-1,-7,-9,.,25[16.7 µM]
Cc1ccc(C2(CC(=O)Nc3nccs3)CCOC(C(C)C)C2)cc1 (stereo unspecified),1,.,7,.,-7,6
Cc1ccc(-n2cc(-c3ccccc3)c3c(N4CCOCC4)ncnc32)cc1,2,8.2*,20,-4,.,30
CC1(Cc2ccc(OC(F)(F)F)cc2)C(=O)Nc2ccc(OC(F)(F)F)cc21 (stereo unspecified),-4,-3,-16,-5,2,36
CCOc1ccccc1NC(=O)c1nc(S(=O)(=O)Cc2ccccc2)ncc1Cl,3,3,134*,?,-6,-4
COc1ccc(OC(F)(F)F)cc1CC1(C)C(=O)Nc2ccc(S(=O)(=O)NC3CCCCC3)cc21 (stereo unspecified),-9,-2,12,1,-38,88*
CCS(=O)(=O)c1ncc(Cl)c(C(=O)Nc2ccccc2OC)n1,7,-16,5,?,.,1
CO[C@H]1CN(C)C(=O)c2ccc(NS(C)(=O)=O)cc2OC[C@H](C)N(Cc2cncnc2)C[C@@H]1C,0,0,.,2,3,-3[16.7 µM]
CC(=O)c1sc(NC(=O)CCS(=O)(=O)c2ccc(Cl)cc2)nc1C,-9,2,89*,6,.,5
COc1ccc(OC(F)(F)F)cc1CC1(C)C(=O)Nc2cccc(Cl)c21 (stereo unspecified),-7,2,.,10,-24,83*
Cn1c(N2CCOCC2)c(/C=N/OC(=O)c2ccc(F)cc2)c2ccccc21,0,.,.,.,1,59*
CC1(C(=O)Nc2cccc(OC(F)(F)F)c2)Cc2c(-c3ccc4c(c3)OCO4)ccnc2O1 (stereo unspecified),34*,0,14,35,2,20
CC(C)NC(=O)Nc1cccc2c1O[C@@H](CN(C)S(C)(=O)=O)[C@H](C)CN(C)C2=O,6,.,.,.,.,.
CO[C@@H]1CN(C)C(=O)c2cc(NC(C)=O)ccc2OC[C@H](C)N(C(=O)c2ccccn2)C[C@@H]1C,-1,2,.,-10,11,22[16.7 µM]
CO[C@H]1CN(C)C(=O)c2ccc(NC(=O)c3nc4ccccc4s3)cc2OC[C@@H](C)N(Cc2cncnc2)C[C@@H]1C,9,1,-13,-24,-1,.
COCCN(C(=O)CCl)C(C(=O)NC1CCCCC1)c1ccccc1C (stereo unspecified),-3,.,30,.,6,60*
O=C1NC(Cc2ccc(O)cc2)c2nc3ccc(F)cc3c(=O)n2-c2cc3ccccc3cc21 (stereo unspecified),12,0,58,64*,.,.
